Source: PubChem
Hits are enriched below; roughly 4.5% of the tested compounds scored in any of these assays.
PERK inh: block of dimerizer-induced PERK translation repression, primary screen, PERK inhibitor project, CHO PERK-DD cells, SEAP luminescence, HTS; CHO PERK-DD fusion, SEAP luminescence translation reporter; inhibition, % at 5.6 µM; actives 0.17% (n = 220,000); AID 1416, 2008;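 active = inhibition above the mean inhibition of all tested compounds plus 3 SD, set separately per screening campaign, cut at about 2.9% in these data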;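 note: PERK kinase domain activated by AP20187 dimerizer at 100 nM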
AHR act: AHR activators, primary screen, cell-based, luminescence, luciferase reporter, human | Aryl hydrocarbon receptor (Homo sapiens), P35869 | AHR-responsive luciferase reporter cells | activation, % at 5 µM | actives 2.5% (n = 320,000); in the data active = activation above about 47%
STAT1 activator: STAT1 signaling activators, primary screen, cell-based, HTS, luciferase reporter; NIH 3T3 STAT1-luciferase reporter, IFN-gamma, luminescence; 100% = IFN-gamma alone, no compound; actives 2.6% (n = 200,000); activation (% of control), % at 5.5 µM;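 active = activation above the screen-wide mean activation plus 3 SD, cut at about 130% in these data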
MDM2 E3 inh: MDM2-luciferase reporter signal enhancers, primary screen, MDM2 E3 ligase inhibitor project, cell-based, luminescence, 1536-well | cell-based MDM2 ubiquitination luciferase reporter, 2 h; 0 = plate control, 100 = twice control, blank-subtracted | signal enhancement, % at 5 µM | actives 0.11% (n = 210,000) | AID 1230, 2008;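 active = signal enhancement of 30% or more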;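 note: luminescence tracks abundance of the self-degrading MDM2-luciferase fusion protein; higher signal means inhibition of MDM2 E3 ligase activity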
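system = mammalian cells stably expressing self-ubiquitinating, self-degrading MDM2 E3–luciferase fusion | quantity = 2000 cells per well seeded | incubation = 4 h cell settling then 2 h compound exposure, 37 °C | signal = SteadyLite luminescence, 15 min reagent step | benchmarks = plate control and blank wells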
NF-kB neuron act: activators of NF-kB expression in neurons, primary screen, cell-based, HTS; human neuronal cells, NF-kB reporter expression; stronger effect = higher value; fold change at 12.5 µM; actives 1.6% (n = 190,000); AID 1239, 2008; in the data active = fold change above about 3.3
APP 5'UTR act: activators of APP 5'UTR luciferase reporter, primary screen, SH-SY5Y cells; SH-SY5Y APP 5'UTR luciferase reporter, luminescence; zero percent = DMSO vehicle wells; activation, % at 2 µM; actives 1% (n = 190,000); AID 1276, 2008;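 active = activation above a set limit, based on mean plus 3 SD of controls, cut at about 140% in these data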
Numbers stand for hits.

Screening O=C(O)Cc1ccc2oc(-c3ccccn3)nc2c1 returned AHR act inactive.
`CCC1C(=O)n2nc(-c3ccccc3)cc2N=C1C` (stereo unspecified) gave PERK inh inactive, AHR act 51.0, STAT1 activator 137.5, MDM2 E3 inh inactive, NF-kB neuron act inactive and APP 5'UTR act inactive.
CC(C)n1cc(/C=C2/NC(=O)N(c3cccc(Cl)c3)C2=O)c2ccccc21 was read as PERK inh inactive, AHR act 63, STAT1 activator inactive, MDM2 E3 inh inactive, NF-kB neuron act inactive and APP 5'UTR act inactive.
Screening c1cc2c(cc1-c1csc(NNC3=NCCCCC3)n1)OCCO2 returned PERK inh inactive, AHR act inactive, STAT1 activator 144.1, MDM2 E3 inh inactive, NF-kB neuron act inactive and APP 5'UTR act inactive.
`O=C1c2ccccc2NC(c2ccco2)N1O` (stereo unspecified) gave PERK inh inactive, AHR act inactive, STAT1 activator inactive, MDM2 E3 inh inactive, NF-kB neuron act inactive and APP 5'UTR act inactive.
Screening c1ccc2c(c1)nc1n2CCN1CCN1CCCC1 returned AHR act inactive.
Oc1ccccc1C=Nc1cccc2ccccc12 was read as AHR act inactive.
`c1ccc(CSc2ccc(-c3cccs3)nn2)nc1` gave PERK inh inactive, AHR act inactive, STAT1 activator 135.9, MDM2 E3 inh inactive, NF-kB neuron act inactive and APP 5'UTR act inactive.
Screening CSc1cccc(-n2cc(-c3ccc4c(c3)OCO4)[nH]c2=O)c1 returned PERK inh inactive, AHR act 51, STAT1 activator inactive, MDM2 E3 inh inactive, NF-kB neuron act inactive and APP 5'UTR act inactive.
`COc1ccc(Br)cc1/C=C/C(=O)Nc1ccc(C)cc1` gave PERK inh inactive, AHR act inactive, STAT1 activator inactive, MDM2 E3 inh inactive, NF-kB neuron act inactive and APP 5'UTR act inactive.
`O=C(CCl)Nc1ccccc1C(=O)c1ccccc1` gave PERK inh inactive, AHR act inactive, STAT1 activator inactive, MDM2 E3 inh inactive, NF-kB neuron act inactive and APP 5'UTR act inactive.
For O=C(Nc1ccc(Nc2ccccc2)cc1)c1ccccc1 the results were AHR act inactive.
For CC(=O)CCc1ccc(OCC(O)CNCCOc2ccc(C)cc2)cc1 (stereo unspecified) the results were AHR act inactive.
Screening O=C(c1cc2cc(F)ccc2[nH]1)N1CCCC(Nc2ccc(F)cc2)C1 (stereo unspecified) returned AHR act 62.8.
Screening Cc1ccc(N2CN=c3s/c(=C\c4ccccn4)c(=O)n3C2)cc1 returned PERK inh 3.1, AHR act inactive, STAT1 activator inactive, MDM2 E3 inh inactive, NF-kB neuron act inactive and APP 5'UTR act inactive.
`Cn1c(SCC(=O)N2CCCCCC2)nc2c([nH]c3ccccc32)c1=O` gave PERK inh inactive, AHR act inactive, STAT1 activator inactive, MDM2 E3 inh inactive, NF-kB neuron act inactive and APP 5'UTR act inactive.
For N/C(=N\OC(=O)c1cccc(Cl)c1)c1cccnc1 the results were PERK inh inactive, AHR act 75, STAT1 activator inactive, MDM2 E3 inh inactive, NF-kB neuron act inactive and APP 5'UTR act inactive.
CCNC(=S)N/N=C/c1cn(Cc2ccccc2F)c2ccccc12 was read as PERK inh inactive, AHR act 51, STAT1 activator inactive, MDM2 E3 inh inactive, NF-kB neuron act inactive and APP 5'UTR act inactive.
`Cc1ccc2nc(NC(=O)c3ccc4ncsc4c3)sc2c1` gave PERK inh inactive, AHR act inactive, STAT1 activator 147.4, MDM2 E3 inh inactive, NF-kB neuron act 4.12 and APP 5'UTR act 172.2.
